# Results reported in ChEMBL document CHEMBL1154792, “chi-Conopeptide pharmacophore development: toward a novel class of norepinephrine transporter inhibitor (Xen2174) for pain” (J Med Chem, 2009).
# Activity calls are given as the source filed them. The rule behind the calls is not given here.
# Target: Sodium-dependent noradrenaline transporter (Homo sapiens, UniProt P23975)
# Test: Displacement of [3H]nisoxetine from human NET expressed in COS7 cells
# Assay type: cell-based
# Conditions: COS-7
# Summary of the method: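 Membranes from COS-7 cells transfected with human NET were incubated with [3H]nisoxetine (4.3 nM) with or without peptide (1 nM to 100 μM, triplicate) for 1 h at RT. Filter-retained radioactivity was counted by liquid scintillation, and values are given as pIC50. Data are means of 2–5 experiments in triplicate; peptide concentration was set by calibrated HPLC at 214 nm.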
# Sodium-dependent noradrenaline transporter, sequence (P23975 whole entry): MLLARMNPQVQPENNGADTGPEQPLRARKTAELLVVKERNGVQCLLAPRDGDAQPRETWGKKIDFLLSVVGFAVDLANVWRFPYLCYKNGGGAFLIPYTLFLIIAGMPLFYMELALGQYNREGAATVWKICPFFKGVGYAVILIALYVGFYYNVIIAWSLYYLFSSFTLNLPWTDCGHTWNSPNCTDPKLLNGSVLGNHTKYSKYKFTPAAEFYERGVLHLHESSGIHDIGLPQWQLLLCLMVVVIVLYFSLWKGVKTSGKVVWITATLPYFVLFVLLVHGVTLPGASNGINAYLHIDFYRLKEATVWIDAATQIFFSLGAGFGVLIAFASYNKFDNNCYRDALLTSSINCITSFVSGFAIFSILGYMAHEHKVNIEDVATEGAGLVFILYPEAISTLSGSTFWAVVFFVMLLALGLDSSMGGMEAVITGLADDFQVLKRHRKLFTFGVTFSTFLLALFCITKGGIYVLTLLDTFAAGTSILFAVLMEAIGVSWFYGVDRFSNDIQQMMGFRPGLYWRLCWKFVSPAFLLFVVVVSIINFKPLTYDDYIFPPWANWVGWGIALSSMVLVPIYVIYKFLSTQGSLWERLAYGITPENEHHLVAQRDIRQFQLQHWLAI
structure (smiles),measurement,value
CC(C)C[C@@H]1NC(=O)[C@H](CCCCN)NC(=O)[C@H](Cc2ccc(O)cc2)NC(=O)CNC(=O)C[C@@H]2CSSC[C@H](CC(=O)N[C@@H](Cc3cnc[nH]3)C(=O)N3CC[C@H](O)[C@H]3C(=O)N[C@H](CC(=O)O)CSSC[C@H](NC(=O)[C@@H](NC(=O)CNC(=O)[C@@H]3CCC(=O)N3)C(C)C)CC(=O)N2)NC1=O,Activity,inactive
